# What was measured:
# [1] = system: Rattus norvegicus; experiment: Effect of compound on thyroxine levels in 3rd group of normal chow-fed male rats after a dose of 5 mg/kg/day; type: functional, organism-based
# Outline: (§1)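 Male Sprague–Dawley CD rats, 60–80 g, on standard chow with reverse 12 h light/dark cycle. One oral gavage dose daily for 4 days, suspended in 1.3% Tween 80 and 0.25% CMC. Fasted overnight; sacrificed 24 h after the last dose. Serum TC on clinical analyzer, lipoproteins by FPLC with cholesterol per fraction, T4 on analyzer. Mean ± SEM, six rats per group.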
# [2] = system: Cricetinae gen. sp.; experiment: Effect of compound on thyroxine levels in 1st group of cholesterol-fed male hamsters at 3 mg/kg/day after 14 days of treatment; conditions: Mesocricetus auratus
# [3] = system: Mesocricetus auratus; experiment: Effect of compound on liver weight in 3rd group of cholesterol-fed male hamsters at 30 mg/kg/day after 14 days of treatment
# [4] = system: Rattus norvegicus; experiment: Effect of compound on high-density lipoprotein cholesterol levels in 7th group of normal chow-fed male rats after a dose of 100 mg/kg/day; type: functional, organism-based
# [5] = system: Rattus norvegicus; experiment: Effect of compound on triglyceride levels in 7th group of normal chow-fed male rats after a dose of 100 mg/kg/day; type: functional, organism-based
# Outline: (§2)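 Male Sprague–Dawley CD rats (60–80 g) on Purina 5001 chow with a reverse 12 h light/dark cycle. Dosed once daily by oral gavage for 4 days, suspended in 1.3% Tween 80 / 0.25% CMC. Fasted overnight and bled 24 h after the last dose. Serum TC and glycerol-blanked TG measured enzymatically; VLDL-C by FPLC fractionation with cholesterol assay. n=6, mean ± SEM.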
# [6] = system: Rattus norvegicus; experiment: Effect of compound on thyroxine levels in 4th group of normal chow-fed male rats after a dose of 10 mg/kg/day; type: functional, organism-based; outline: as §1
# [7] = system: Mesocricetus auratus; experiment: Effect of compound on gain in body weight in 4th group of cholesterol-fed male hamsters at 100 mg/kg/day after 14 days of treatment
# [8] = system: Cricetinae gen. sp.; experiment: Effect of compound on lactic dehydrogenase (LDH) levels in 2nd group of cholesterol-fed male hamsters at 10 mg/kg/day after 14 days of treatment; conditions: Mesocricetus auratus
# [9] = system: Rattus norvegicus; experiment: Effect of compound on total plasma cholesterol levels in 5th group of normal chow-fed male rats after a dose of 20 mg/kg/day; type: functional, organism-based; outline: as §2
# [10] = system: Rattus norvegicus; experiment: Effect of compound on relative liver weight in 2nd group of normal chow-fed male rats after a dose of 2 mg/kg/day; type: functional
# Outline: (§3)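 Chow-fed male Sprague–Dawley CD rats, 60–80 g, dosed by oral gavage once daily for 4 days in 1.3% Tween 80/0.25% CMC. Fasted overnight and sacrificed 24 h after the last dose. Liver weight expressed as % of body weight at termination. Six per group, mean ± SEM.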
# [11] = system: Rattus norvegicus; experiment: Effect of compound on triglyceride levels in 6th group of normal chow-fed male rats after a dose of 50 mg/kg/day; type: functional, organism-based; outline: as §2
# [12] = system: Rattus norvegicus; experiment: Effect of compound on aspartate aminotransferase (AST) levels in 3rd group of normal chow-fed male rats after a dose of 5 mg/kg/day; type: functional, organism-based
# Outline: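 Male Sprague–Dawley CD rats (60–80 g) on standard chow under a reversed 12 h light/dark cycle. Compound was suspended in 1.3% Tween 80/0.25% CMC and given as a single daily oral gavage dose for 4 days. Rats were fasted overnight and killed 24 h after the last dose. Serum ALT, AST, ALKP and LDH were read on a clinical analyzer. Weight gain was start versus end weight. Mean ± SEM, n = 6.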
# [13] = system: Rattus norvegicus; experiment: Effect of compound on serum high-density lipoprotein cholesterol concentration in chow-fed male rats at a dose of 100 mg/kg/day; type: functional, organism-based
# Outline: (§4)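 Separate dose-response study in male Sprague–Dawley CD rats, 60–80 g, on chow. Oral gavage once daily for 4 days in 1.3% Tween 80 / 0.25% CMC; fasted overnight, bled 24 h after last dose. Apo-A1 by ELISA with rabbit anti-rat primary, alkaline phosphatase-conjugated anti-rabbit IgG and p-nitrophenyl phosphate substrate. HDL-C by FPLC fractionation. Mean ± SEM, six per group.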
# [14] = system: Mesocricetus auratus; experiment: Effect of compound on gain in body weight in 1st group of cholesterol-fed male hamsters at 3 mg/kg/day after 14 days of treatment
# [15] = system: Rattus norvegicus; experiment: Effect of compound on serum apolipoprotein A1 concentration in chow-fed male rats at a dose of 50 mg/kg/day; type: functional, organism-based; outline: as §4
# [16] = system: Rattus norvegicus; experiment: Percent change in high-density lipoprotein cholesterol following oral administration of compound in normal chow-fed rats at 100 mg/kg/day for 4 days; type: functional
# Outline: (§5)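 Chow-fed male Sprague–Dawley CD rats, 60–80 g, gavaged 100 mg/kg/day for 4 days in 1.3% Tween 80/0.25% CMC. Fasted overnight, bled 24 h after the last dose. Total cholesterol and glycerol-blanked triglycerides read enzymatically; lipoproteins by FPLC with cholesterol per fraction. % change versus control; six per group, p < 0.05.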
# [17] = system: Rattus norvegicus; experiment: Effect of compound on total plasma cholesterol levels in 6th group of normal chow-fed male rats after a dose of 50 mg/kg/day; type: functional, organism-based; outline: as §2
# [18] = Effect on serum lipids in 5th group of normal chow-fed male rats after a dose of 20 mg/kg/day was evaluated as ratio of total plasma cholesterol levels to high-density lipoprotein cholesterol levels; type: functional
# Outline: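 Male Sprague–Dawley CD rats, 60–80 g, chow-fed, dosed by oral gavage daily for 4 days in 1.3% Tween 80/0.25% CMC. Fasted overnight, bled 24 h after the last dose. Serum total cholesterol by enzymatic reagent; HDL-C from cholesterol in FPLC fractions; TPC/HDL-C ratio calculated. Six per group, mean ± SEM.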
# [19] = system: Rattus norvegicus; experiment: Effect of compound on very low-density lipoprotein cholesterol levels in 1st group of normal chow-fed male rats after a dose of 1 mg/kg/day; type: functional, organism-based; outline: as §2
# [20] = system: Rattus norvegicus; experiment: Effect of compound on alanine aminotransferase (ALT) levels in 4th group of normal chow-fed male rats after a dose of 10 mg/kg/day
# [21] = system: Mesocricetus auratus; experiment: Effect of compound on gain in body weight in 2nd group of cholesterol-fed male hamsters at 10 mg/kg/day after 14 days of treatment
# [22] = system: Rattus norvegicus; experiment: Effect of compound on relative liver weight in 3rd group of normal chow-fed male rats after a dose of 5 mg/kg/day; type: functional; outline: as §3
# [23] = system: Rattus norvegicus; experiment: Effect of compound on high-density lipoprotein cholesterol levels in 3rd group of normal chow-fed male rats after a dose of 5 mg/kg/day; type: functional, organism-based
# [24] = system: Rattus norvegicus; experiment: Percent change in low-density lipoprotein cholesterol following oral administration of compound in normal chow-fed rats at 100 mg/kg/day for 4 days; type: functional; outline: as §5
# [25] = system: Rattus norvegicus; experiment: Effect of compound on serum high-density lipoprotein cholesterol concentration in chow-fed male rats at a dose of 0 mg/kg/day; type: functional, organism-based; outline: as §4
# [26] = system: Rattus norvegicus; experiment: Effect of compound on total plasma cholesterol levels in 1st group of normal chow-fed male rats after a dose of 1 mg/kg/day; type: functional, organism-based; outline: as §1
structure (smiles),measurement,setting,value
CCN1CC(=O)N(c2cc(Cl)ccc2C)C1=S,Serum level,[1],4.23 µg/dL
same,Serum level,[2],5.8 µg/dL
same,Liver weight,[3],8.5 g
same,Serum level,[4],76 mg/dL
same,Serum level,[5],12 mg/dL
same,Serum level,[6],3.98 µg/dL
same,Body weight,[7],9 g
same,Level,[8],1310 U l-1
same,Serum level,[9],84 mg/dL
same,Relative liver weight,[10],3.9%
same,Serum level,[11],14 mg/dL
same,Level,[12],216 U l-1
same,Serum level,[13],104 mg/dL
same,Body weight,[14],10.2 g
same,Serum level,[15],88.8 mg/dL
same,Change,[16],89.1%
same,Serum level,[17],101 mg/dL
same,Ratio,[18],1.44
same,Serum level,[19],4.3 mg/dL
same,Level,[20],58 U l-1
same,Body weight,[21],9.5 g
same,Relative liver weight,[22],3.8%
same,Serum level,[23],45 mg/dL
same,Change,[24],9.6%
same,Serum level,[25],51.9 mg/dL
same,Serum level,[26],55 mg/dL
